Assay results from ChEMBL document CHEMBL5357082, “Identification and Optimization of Small Molecule Pyrazolopyrimidine TLR7 Agonists for Applications in Immuno-oncology” (ACS Med Chem Lett, 2024).
Activity calls are given as the source filed them. No cut-off for these calls is given here.

What was measured:
[1] = biological target: T1, Toll-like receptor 7 (Mus musculus, UniProt P58681); assay: Agonist activity at mouse TLR7
T1 sequence (P58681 whole entry): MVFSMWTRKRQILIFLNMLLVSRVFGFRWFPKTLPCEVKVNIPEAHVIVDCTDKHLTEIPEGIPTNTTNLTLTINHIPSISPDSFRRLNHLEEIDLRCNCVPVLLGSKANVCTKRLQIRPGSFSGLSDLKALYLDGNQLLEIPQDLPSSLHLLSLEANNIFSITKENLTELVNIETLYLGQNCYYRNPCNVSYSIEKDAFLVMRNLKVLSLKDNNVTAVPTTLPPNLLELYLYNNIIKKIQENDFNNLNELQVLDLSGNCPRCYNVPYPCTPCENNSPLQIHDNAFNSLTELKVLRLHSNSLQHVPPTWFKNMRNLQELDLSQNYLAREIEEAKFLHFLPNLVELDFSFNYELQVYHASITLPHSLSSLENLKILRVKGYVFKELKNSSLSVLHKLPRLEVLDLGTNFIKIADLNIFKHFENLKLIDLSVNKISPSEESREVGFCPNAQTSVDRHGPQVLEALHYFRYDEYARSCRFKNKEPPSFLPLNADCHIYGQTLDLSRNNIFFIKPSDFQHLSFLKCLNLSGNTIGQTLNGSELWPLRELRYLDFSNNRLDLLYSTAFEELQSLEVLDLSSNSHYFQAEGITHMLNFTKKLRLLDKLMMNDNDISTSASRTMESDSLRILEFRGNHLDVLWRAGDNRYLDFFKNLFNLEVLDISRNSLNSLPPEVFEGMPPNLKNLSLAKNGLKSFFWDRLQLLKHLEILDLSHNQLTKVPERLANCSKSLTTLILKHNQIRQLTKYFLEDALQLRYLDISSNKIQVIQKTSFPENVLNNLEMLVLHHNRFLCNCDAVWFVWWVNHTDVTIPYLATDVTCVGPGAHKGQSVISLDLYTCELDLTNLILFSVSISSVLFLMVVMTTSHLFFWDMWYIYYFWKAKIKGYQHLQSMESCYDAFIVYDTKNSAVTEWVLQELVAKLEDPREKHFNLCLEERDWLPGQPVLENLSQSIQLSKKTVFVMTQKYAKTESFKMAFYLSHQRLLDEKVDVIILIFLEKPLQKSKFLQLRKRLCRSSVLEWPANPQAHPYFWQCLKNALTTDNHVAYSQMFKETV

[2] = Metabolic stability in mouse liver microsomes assessed as compound remaining at 0.5 uM incubated for 10 mins in presence of NADPH by UV absorbance based assay; format: ADME, Microsome; settings: read-out: Stability
[3] = biological target: Cytochrome P450 2C9 (Homo sapiens, UniProt P11712); assay: Inhibition of CYP2C9 (unknown origin); format: ADME
Chain of Cytochrome P450 2C9 (P11712 whole entry): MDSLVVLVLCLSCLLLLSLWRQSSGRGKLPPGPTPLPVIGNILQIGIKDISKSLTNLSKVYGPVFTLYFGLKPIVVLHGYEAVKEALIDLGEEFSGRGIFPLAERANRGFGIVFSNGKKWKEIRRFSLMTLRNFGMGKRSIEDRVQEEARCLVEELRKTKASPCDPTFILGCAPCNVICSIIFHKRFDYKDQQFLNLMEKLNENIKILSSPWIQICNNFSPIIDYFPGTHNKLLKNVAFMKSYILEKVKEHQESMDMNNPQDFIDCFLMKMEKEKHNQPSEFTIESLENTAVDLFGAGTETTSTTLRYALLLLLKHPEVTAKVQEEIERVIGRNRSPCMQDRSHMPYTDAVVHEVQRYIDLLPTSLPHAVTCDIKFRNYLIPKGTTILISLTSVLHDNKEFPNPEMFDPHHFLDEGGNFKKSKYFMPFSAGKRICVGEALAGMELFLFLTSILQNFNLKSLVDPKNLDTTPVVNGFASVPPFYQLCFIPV

[4] = Cytotoxicity against PHA-activated T-cells (unknown origin) assessed as inhibition of IL-2 induced cell proliferation measured after 72 hrs by MTS assay; format: toxicity, cell-based
[5] = biological target: T2, Toll-like receptor 7 (Homo sapiens, UniProt Q9NYK1); assay: Agonist activity at human TLR7 in HEK-Blue hTLR7 cells harboring SEAP reporter transgene incubated for 18 hrs by quanti-blue reagent based assay; format: cell-based
T2 sequence (Q9NYK1 whole entry): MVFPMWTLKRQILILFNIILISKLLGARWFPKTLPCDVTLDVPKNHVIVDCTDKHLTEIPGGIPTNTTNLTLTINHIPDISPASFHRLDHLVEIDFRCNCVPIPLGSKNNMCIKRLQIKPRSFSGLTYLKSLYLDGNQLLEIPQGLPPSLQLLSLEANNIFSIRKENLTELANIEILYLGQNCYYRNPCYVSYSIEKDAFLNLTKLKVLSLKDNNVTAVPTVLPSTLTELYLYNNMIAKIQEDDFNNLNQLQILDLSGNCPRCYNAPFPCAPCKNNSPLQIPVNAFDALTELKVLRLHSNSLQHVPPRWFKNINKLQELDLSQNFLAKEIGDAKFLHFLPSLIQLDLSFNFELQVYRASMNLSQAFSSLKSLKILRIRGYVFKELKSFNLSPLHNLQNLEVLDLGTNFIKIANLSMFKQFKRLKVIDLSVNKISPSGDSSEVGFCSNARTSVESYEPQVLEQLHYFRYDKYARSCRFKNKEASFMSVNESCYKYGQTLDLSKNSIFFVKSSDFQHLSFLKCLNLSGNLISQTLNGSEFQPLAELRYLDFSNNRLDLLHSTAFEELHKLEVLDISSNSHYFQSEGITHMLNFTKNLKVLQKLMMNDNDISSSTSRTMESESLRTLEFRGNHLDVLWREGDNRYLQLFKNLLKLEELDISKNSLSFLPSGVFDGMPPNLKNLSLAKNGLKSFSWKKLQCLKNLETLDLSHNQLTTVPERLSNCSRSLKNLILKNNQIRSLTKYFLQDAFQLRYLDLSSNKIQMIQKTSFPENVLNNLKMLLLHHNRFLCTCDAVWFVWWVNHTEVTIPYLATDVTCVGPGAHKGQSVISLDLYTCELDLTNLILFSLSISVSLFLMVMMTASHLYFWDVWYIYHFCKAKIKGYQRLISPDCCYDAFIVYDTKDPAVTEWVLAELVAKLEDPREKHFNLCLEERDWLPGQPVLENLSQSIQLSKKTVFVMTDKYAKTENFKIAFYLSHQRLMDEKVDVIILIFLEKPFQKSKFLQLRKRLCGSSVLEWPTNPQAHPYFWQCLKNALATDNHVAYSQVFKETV

[6] = biological target: Cytochrome P450 2C19 (Homo sapiens, UniProt P33261); assay: Inhibition of CYP2C19 (unknown origin); format: ADME
Chain of Cytochrome P450 2C19 (P33261 whole entry): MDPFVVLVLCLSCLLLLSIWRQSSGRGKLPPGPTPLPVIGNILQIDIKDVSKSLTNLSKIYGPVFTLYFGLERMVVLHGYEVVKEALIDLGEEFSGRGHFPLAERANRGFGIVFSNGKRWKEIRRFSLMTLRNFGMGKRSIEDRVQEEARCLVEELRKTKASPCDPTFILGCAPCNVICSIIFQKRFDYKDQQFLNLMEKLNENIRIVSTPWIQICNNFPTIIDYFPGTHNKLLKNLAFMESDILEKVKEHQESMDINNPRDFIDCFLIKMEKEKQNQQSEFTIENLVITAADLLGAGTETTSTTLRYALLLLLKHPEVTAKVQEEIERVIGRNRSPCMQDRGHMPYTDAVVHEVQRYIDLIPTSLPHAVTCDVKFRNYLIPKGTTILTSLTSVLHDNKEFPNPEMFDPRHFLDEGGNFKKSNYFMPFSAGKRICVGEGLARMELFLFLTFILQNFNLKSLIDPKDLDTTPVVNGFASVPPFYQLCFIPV

[7] = test system: CT26; assay: Antitumor activity against syngeneic mouse CT26 cells implanted in ip dosed Balb/cAnNHsd mouse assessed as tumor growth delay administered once a week for 4 weeks in presence of aPD1 antibody and measured twice weekly by digital caliper analysis; format: functional, organism-based; settings: dose 0.5-2.5 mg/kg
Summary of the method: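 Syngeneic CT-26 tumors in mice. The TLR7 agonist was given at 0.5 or 2.5 mg/kg weekly for 4 doses (QWx4). It was combined with anti-PD1 antibody at 10 mg/kg IP, every 4 days for 7 doses (Q4Dx7). Tumor growth was followed, including 27 days after compound dosing stopped.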

For `CCC[C@@H](CCO)Nc1nc(N)nc2cnn(Cc3ncc(C4CCN(C5CCOCC5)CC4)cc3OC)c12`, which EC50 [1] is on record?
Its EC50 is 27 nM.

What about the remaining at 10 min, 0.5 µM [2] of the same compound?
Its remaining at 10 min, 0.5 µM is 100%.

What about the IC50 [3] of the same compound?
The IC50 was > 20000 nM.

What about the IC50 at 72 h [4] of the same compound?
Its IC50 at 72 h is > 25000 nM.

What about the EC50 [5] of the same compound?
The EC50 was 13 nM.

What about the IC50 [6] of the same compound?
Its IC50 is > 20000 nM.

What about the Activity [7] of the same compound?
Its Activity is “Active”.
